≈ marks a conversion by molar mass, not a printed value.
Columns and labels:
Klebsiella pneumoniae [1] = experiment: Antibacterial activity against Klebsiella pneumoniae isolate 377 in vitro pharmacodynamic model; assay type: functional
Outline: (§1)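 Simulated peak 38.4 µg/ml, trough 3.04 µg/ml. CAMHB at 37°C, 10^6 CFU/ml from overnight culture, drug started at 0.5 h. Two treated models plus one growth control. Change in log10 CFU/ml over 24 h on blood agar. Detection limit 10^1 CFU/ml.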

Klebsiella pneumoniae [2] = experiment: Antibacterial activity against Klebsiella pneumoniae isolate 375 in vitro pharmacodynamic model; assay type: functional; outline: as §1
Pseudomonas aeruginosa [3] = experiment: Antibacterial activity against Pseudomonas aeruginosa isolate 1030 in vitro pharmacodynamic model; assay type: functional; outline: as §1
Klebsiella pneumoniae [4] = experiment: fT>MIC in Klebsiella pneumoniae isolate 328A at 2 gram for every 8 hrs administered as 3 hrs infusion over 24 hrs in in vitro pharmcodynamic model; assay type: functional
Outline: (§2)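 Samples assayed by HPLC (linear 0.25–40 µg/ml). Time free drug stayed above the modal triplicate broth-microdilution MIC (CLSI) calculated for each 8-h interval.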

Pseudomonas aeruginosa [5] = experiment: fT>MIC in Pseudomonas aeruginosa isolate 1030 at 2 gram for every 8 hrs administered as 3 hrs infusion over 24 hrs in in vitro pharmcodynamic model; assay type: functional
Pseudomonas aeruginosa [6] = experiment: fT>MIC in Pseudomonas aeruginosa isolate 762 at 2 gram for every 8 hrs administered as 3 hrs infusion over 24 hrs in in vitro pharmcodynamic model; assay type: functional
Klebsiella pneumoniae [7] = experiment: fT>MIC in Klebsiella pneumoniae isolate 334 at 2 gram for every 8 hrs administered as 3 hrs infusion measured over 0-8 hrs in in vitro pharmcodynamic model; assay type: functional; outline: as §2
Klebsiella pneumoniae [8] = experiment: fT>MIC in Klebsiella pneumoniae isolate 375 at 2 gram for every 8 hrs administered as 3 hrs infusion measured over 0-8 hrs in in vitro pharmcodynamic model; assay type: functional
Klebsiella pneumoniae [9] = experiment: fT>MIC in Klebsiella pneumoniae isolate 351 at 2 gram for every 8 hrs administered as 3 hrs infusion measured over 8-16 hrs in in vitro pharmcodynamic model; assay type: functional; outline: as §2
Klebsiella pneumoniae [10] = experiment: fT>MIC in Klebsiella pneumoniae isolate 334 at 2 gram for every 8 hrs administered as 3 hrs infusion measured over 8-16 hrs in in vitro pharmcodynamic model; assay type: functional; outline: as §2
Pseudomonas aeruginosa [11] = experiment: fT>MIC in Pseudomonas aeruginosa isolate 988 at 2 gram for every 8 hrs administered as 3 hrs infusion measured over 8-16 hrs in in vitro pharmcodynamic model; assay type: functional
Klebsiella pneumoniae [12] = experiment: fT>MIC in Klebsiella pneumoniae isolate 353 at 2 gram for every 8 hrs administered as 3 hrs infusion measured over 16-24 hrs in in vitro pharmcodynamic model; assay type: functional, isoalte 353; outline: as §2
Klebsiella pneumoniae [13] = experiment: fT>MIC in Klebsiella pneumoniae isolate 375 at 2 gram for every 8 hrs administered as 3 hrs infusion measured over 16-24 hrs in in vitro pharmcodynamic model; assay type: functional
Pseudomonas aeruginosa [14] = experiment: fT>MIC in Pseudomonas aeruginosa isolate 1038 at 2 gram for every 8 hrs administered as 3 hrs infusion measured over 16-24 hrs in in vitro pharmcodynamic model; assay type: functional
Pseudomonas aeruginosa [15] = experiment: fT>MIC in Pseudomonas aeruginosa isolate 762 at 2 gram for every 8 hrs administered as 3 hrs infusion measured over 16-24 hrs in in vitro pharmcodynamic model; assay type: functional
Pseudomonas aeruginosa [16] = experiment: fT>MIC in Pseudomonas aeruginosa isolate 896 at 2 gram for every 8 hrs administered as 3 hrs infusion measured over 16-24 hrs in in vitro pharmcodynamic model; assay type: functional
Klebsiella pneumoniae [17] = experiment: Antibacterial activity against Klebsiella pneumoniae isolate 328A assessed as reduction of bacterial count at 8 ug/ml within 6 hrs in vitro pharmacodynamic model; assay type: functional
Klebsiella pneumoniae [18] = experiment: Antibacterial activity against Klebsiella pneumoniae isolate 377 assessed as reduction of bacterial count at 2 ug/ml within 6 hrs in vitro pharmacodynamic model; assay type: functional
Pseudomonas aeruginosa [19] = experiment: Antibacterial activity against Pseudomonas aeruginosa isolate 896 assessed as reduction of bacterial count at 16 ug/ml within 6 hrs in vitro pharmacodynamic model; assay type: functional

`C[C@@H](O)[C@H]1C(=O)N2C(C(=O)O)=C(S[C@@H]3CN[C@H](C(=O)N(C)C)C3)[C@H](C)[C@H]12` [MEROPENEM] was tested, and the MIC (Klebsiella pneumoniae [1]) was 2 µg/mL (≈ 5.22 µM), the MIC (Klebsiella pneumoniae [2]) was 32 µg/mL (≈ 83.4 µM) and the MIC (Pseudomonas aeruginosa [3]) was 8 µg/mL (≈ 20.9 µM). The “fT>MIC” value (Klebsiella pneumoniae [4]) was 69%, the “fT>MIC” value (Pseudomonas aeruginosa [5]) was 69% and the “fT>MIC” value (Pseudomonas aeruginosa [6]) was 47%. For the same compound, the “fT>MIC” value (Klebsiella pneumoniae [7]) was 0%, the “fT>MIC” value (Klebsiella pneumoniae [8]) was 0% and the “fT>MIC” value (Klebsiella pneumoniae [9]) was 62%. For the same compound, the “fT>MIC” value (Klebsiella pneumoniae [10]) was 0%, the “fT>MIC” value (Pseudomonas aeruginosa [11]) was 50% and the “fT>MIC” value (Klebsiella pneumoniae [12]) was 0%. For the same compound, the “fT>MIC” value (Klebsiella pneumoniae [13]) was 0%, the “fT>MIC” value (Pseudomonas aeruginosa [14]) was 82% and the “fT>MIC” value (Pseudomonas aeruginosa [15]) was 56%. For the same compound, the “fT>MIC” value (Pseudomonas aeruginosa [16]) was 56%, the log10cfu (Klebsiella pneumoniae [17]) was >3 and the log10cfu (Klebsiella pneumoniae [18]) was >3. The log10cfu (Pseudomonas aeruginosa [19]) was “>=3”.

— ChEMBL document CHEMBL1212799 (2010)
